# Measurements taken from paper PMC7551138 (Alzheimer's & Dementia : Translational Research & Clinical …, 2020).
# Experiments:
# healthy elderly subjects [1] = assay: NeuroCart eye movements; assay type: in vivo, human; settings: 22 mg b.i.d. intranasal 7 days; vs placebo, mean (confidence interval)
# In short: (§1)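 NeuroCart tests were repeated over time during the 7-day b.i.d. intranasal dosing: eye movements, N-back with 3 working-memory-load conditions, pharmaco-EEG, and 100-mm VAS (Bond and Lader mood/alertness/calmness; nausea). In the 22 mg cohort, EEG at 30 min and 3 h post-dose was dropped. Analysis was mixed-model ANOVA (treatment, time, treatment×time fixed; subject random; baseline covariate), giving LSM difference versus placebo with CI.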
# healthy elderly subjects [2] = assay: N‐back test; assay type: in vivo, human; settings: vs placebo, mean (confidence interval)
# In short: as §1
# [3] = cited from earlier work
# [4] = CSF and plasma concentrations, Gln‐1062 11 mg vs 16 mg oral galantamine; assay type: in vivo, human
# [5] = Plasma pharmacokinetics, non‐compartmental analysis; assay type: in vivo, human
# healthy elderly subjects [6] = assay: Vital signs; assay type: in vivo, human; settings: for Diastolic BP supine / Pulse Rate supine / Systolic BP supine: vs placebo, mean (confidence interval)
# In short: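 Randomised, double-blind, placebo-controlled trial in healthy subjects aged ≥65 (n=48; 12 active:4 placebo per cohort, placebos pooled). Intranasal test compound 5.5, 11 or 22 mg or 0.9% NaCl b.i.d. for 7 days, 6 h between doses. The 11 mg active subjects later got one open-label oral 16 mg dose of the parent drug. Safety was tracked by TEAEs, nasal examination, vital signs, ECG and safety bloods.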
# healthy elderly subjects [7] = assay: Pharmaco‐electroencephalography; assay type: in vivo, human; settings: for EEG Delta Fz‐Cz closed (uV^2/Hz) / EEG Delta Fz‐Cz open (uV^2/Hz) / EEG Delta Pz‐O1 closed (uV^2/Hz) / EEG Delta Pz‐O1 open (uV^2/Hz) / EEG Delta Pz‐O2 closed (uV^2/Hz) / EEG Delta Pz‐O2 open (uV^2/Hz): vs placebo, mean (confidence interval)
# In short: as §1
# healthy elderly subjects [8] = assay: NeuroCart adaptive tracking test; assay type: in vivo, human; settings: vs placebo, mean (confidence interval)
# In short: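 Joystick task keeping a dot inside a moving circle. Circle speed rises while the dot stays inside and falls when it escapes. The score is % time tracked over 3.5 min, including a 0.5 min run-in. Testing was repeated over time, with extra sessions in the 22 mg cohort. Analysis was mixed-model ANOVA (treatment, time, treatment×time fixed; subject random; baseline covariate), reporting LSM difference versus placebo with CI.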
# [9] = 5.5 mg b.i.d. intranasal 7 days
compound,measurement,setting,value
COc1ccc2c3c1O[C@H]1C[C@@H](OC(=O)c4ccccc4)C=C[C@@]31CCN(C)C2 [Gln‐1062],Saccadic Peak Velocity,healthy elderly subjects [1],"8.63 (−13.65, 30.91) P = 0.4379 deg/s"
same,Saccadic Reaction Time,healthy elderly subjects [1],"−0.0013 (−0.0126, 0.0101) P = 0.8228 sec"
same,Smooth Pursuit,healthy elderly subjects [1],"2.00 (−1.88, 5.88) P = 0.3039%"
same,N‐back corr‐incorr/total 1,healthy elderly subjects [2]; [9],"0.026 (−0.026, 0.078) P = 0.3186"
same,N‐back corr‐incorr/total 2,healthy elderly subjects [2]; [9],"−0.002 (−0.068, 0.064) P = 0.9575"
same,N‐back mean RT 2 back,healthy elderly subjects [2]; [9],"−45.6 (−99.3, 8.2) P = 0.0944 msec"
same,N‐back corr‐incorr/total 1,healthy elderly subjects [2]; 11 mg b.i.d. intranasal 7 days,"0.027 (−0.023, 0.076) P = 0.2811"
same,N‐back corr‐incorr/total 2,healthy elderly subjects [2]; 11 mg b.i.d. intranasal 7 days,"−0.016 (−0.081, 0.049) P = 0.6231"
same,N‐back mean RT 1 back,healthy elderly subjects [2]; 11 mg b.i.d. intranasal 7 days,"6.1 (−39.6, 51.8) P = 0.7893 msec"
same,N‐back corr‐incorr/total 1,healthy elderly subjects [2]; 22 mg b.i.d. intranasal 7 days,"0.020 (−0.029, 0.069) P = 0.4242"
same,N‐back corr‐incorr/total 2,healthy elderly subjects [2]; 22 mg b.i.d. intranasal 7 days,"0.036 (−0.028, 0.099) P = 0.2661"
same,N‐back mean RT 1 back,healthy elderly subjects [2]; 22 mg b.i.d. intranasal 7 days,"−24.4 (−67.1, 18.3) P = 0.2558 msec"
same,N‐back mean RT 2 back,healthy elderly subjects [2]; 22 mg b.i.d. intranasal 7 days,"−71.4 (−126.4,−16.3) P = 0.0123 msec"
same,tolerability compared with 16 mg oral galantamine and other ChEIs,[3]; 22 mg,better tolerated
same,sustained attention (adaptive tracking) and verbal memory (VVLT),"[3]; 5.5, 11, 22, 33 and 44 mg",dose‐dependent improvements
same,Gln‐1062 concentrations in CSF,[4]; 11 mg Gln‐1062 intranasal,below the limit of quantification
same,"Dose‐corrected plasma and CSF concentrations of galantamine cleaved from Gln‐1062, compared with oral galantamine",[4]; 11 mg Gln‐1062 intranasal vs 16 mg oral galantamine,lower
same,"t1/2 of Gln‐1062 in plasma, mean (± SD)",[5]; 5.5 mg intranasal,1.16 (±0.37) hour
same,"t1/2 of Gln‐1062 in plasma, mean (± SD)",[5]; 22 mg intranasal,2.09 (± 0.58) hour
same,median Tmax of Gln‐1062 in plasma,"[5]; intranasal 5.5, 11 or 22 mg b.i.d., range 0.5 to 1.0 hour",30 min
same,Diastolic BP supine,healthy elderly subjects [6]; [9],"2.5 (−0.6, 5.6) P = 0.1105 mmHg"
same,Pulse Rate supine,healthy elderly subjects [6]; [9],"−2.5 (−6.4, 1.4) P = 0.2044 bpm"
same,Systolic BP supine,healthy elderly subjects [6]; [9],"5.0 (−0.3, 10.4) P = 0.0644 mmHg"
same,Diastolic BP supine,healthy elderly subjects [6]; 11 mg b.i.d. intranasal 7 days,"0.9 (−2.2, 4.1) P = 0.5566 mmHg"
same,Pulse Rate supine,healthy elderly subjects [6]; 11 mg b.i.d. intranasal 7 days,"−1.0 (−4.9, 2.9) P = 0.6030 bpm"
same,Systolic BP supine,healthy elderly subjects [6]; 11 mg b.i.d. intranasal 7 days,"1.2 (−4.1, 6.5) P = 0.6528 mmHg"
same,Diastolic BP supine,healthy elderly subjects [6]; 22 mg b.i.d. intranasal 7 days,"1.2 (−1.9, 4.3) P = 0.4437 mmHg"
same,Pulse Rate supine,healthy elderly subjects [6]; 22 mg b.i.d. intranasal 7 days,"0.5 (−3.5, 4.4) P = 0.8169 bpm"
same,Systolic BP supine,healthy elderly subjects [6]; 22 mg b.i.d. intranasal 7 days,"1.8 (−3.6, 7.2) P = 0.5098 mmHg"
same,effect on the pulse rate,healthy elderly subjects [6]; all dose levels,No statistically significant effect
same,increase in mean diastolic blood pressure,"healthy elderly subjects [6]; first dosing day, 11 mg",5.1 mm Hg
same,changes in blood and urinary laboratory values and ECG safety parameters,healthy elderly subjects [6]; multiple doses,did not result in clinically significant changes
same,increase in systolic blood pressure,"healthy elderly subjects [6]; seventh day, 5.5 mg",7.6 mm Hg
same,EEG Delta Fz‐Cz closed (uV^2/Hz),healthy elderly subjects [7]; [9],"−1.8% (−30.4%, 38.5%) P = 0.9140"
same,EEG Delta Fz‐Cz open (uV^2/Hz),healthy elderly subjects [7]; [9],"−13.6% (−35.0%, 14.8%) P = 0.3010"
same,EEG Delta Pz‐O1 closed (uV^2/Hz),healthy elderly subjects [7]; [9],"−3.1% (−36.1%, 46.9%) P = 0.8765"
same,EEG Delta Pz‐O1 open (uV^2/Hz),healthy elderly subjects [7]; [9],"−12.9% (−39.4%, 25.1%) P = 0.4391"
same,EEG Delta Pz‐O2 closed (uV^2/Hz),healthy elderly subjects [7]; [9],"−13.4% (−39.2%, 23.5%) P = 0.4151"
same,EEG Delta Pz‐O2 open (uV^2/Hz),healthy elderly subjects [7]; [9],"3.1% (−23.8%, 39.4%) P = 0.8382"
same,EEG Delta Fz‐Cz closed (uV^2/Hz),healthy elderly subjects [7]; 11 mg b.i.d. intranasal 7 days,"−14.8% (−37.6%, 16.4%) P = 0.3023"
same,EEG Delta Fz‐Cz open (uV^2/Hz),healthy elderly subjects [7]; 11 mg b.i.d. intranasal 7 days,"−2.5% (−25.2%, 27.0%) P = 0.8435"
same,EEG Delta Pz‐O1 closed (uV^2/Hz),healthy elderly subjects [7]; 11 mg b.i.d. intranasal 7 days,"−12.4% (−41.5%, 31.2%) P = 0.5079"
same,EEG Delta Pz‐O1 open (uV^2/Hz),healthy elderly subjects [7]; 11 mg b.i.d. intranasal 7 days,"−5.4% (−33.6%, 34.6%) P = 0.7474"
same,EEG Delta Pz‐O2 closed (uV^2/Hz),healthy elderly subjects [7]; 11 mg b.i.d. intranasal 7 days,"−0.4% (−28.5%, 38.7%) P = 0.9799"
same,EEG Delta Pz‐O2 open (uV^2/Hz),healthy elderly subjects [7]; 11 mg b.i.d. intranasal 7 days,"3.7% (−21.2%, 36.6%) P = 0.7851"
same,EEG delta power at the frontal and parietal locations,healthy elderly subjects [7]; 22 mg,significantly decreased
same,EEG Delta Fz‐Cz closed (uV^2/Hz),healthy elderly subjects [7]; 22 mg b.i.d. intranasal 7 days,"−19.8% (−35.7%,−0.1%) P = 0.0495"
same,EEG Delta Fz‐Cz open (uV^2/Hz),healthy elderly subjects [7]; 22 mg b.i.d. intranasal 7 days,"−30.1% (−48.3%,−5.3%) P = 0.0235"
same,EEG Delta Pz‐O1 closed (uV^2/Hz),healthy elderly subjects [7]; 22 mg b.i.d. intranasal 7 days,"−27.4% (−46.1%,−2.1%) P = 0.0369"
same,EEG Delta Pz‐O1 open (uV^2/Hz),healthy elderly subjects [7]; 22 mg b.i.d. intranasal 7 days,"−29.1% (−45.3%,−8.0%) P = 0.0126"
same,EEG Delta Pz‐O2 closed (uV^2/Hz),healthy elderly subjects [7]; 22 mg b.i.d. intranasal 7 days,"−21.5% (−35.1%, −5.0%) P = 0.0154"
same,EEG Delta Pz‐O2 open (uV^2/Hz),healthy elderly subjects [7]; 22 mg b.i.d. intranasal 7 days,"−16.5% (−33.4%, 4.8%) P = 0.1128"
same,Adaptive tracking,healthy elderly subjects [8]; [9],"0.520 (−0.779, 1.818) P = 0.4240 %‐point"
same,Adaptive tracking,healthy elderly subjects [8]; 11 mg b.i.d. intranasal 7 days,"0.318 (−0.992, 1.627) P = 0.6266 %‐point"
